Values joined by “and” are separate entries in the source; they are usually repeats but may differ in a detail not shown here. Identical values can stand only once. Like-named read-outs stand apart in the source and are kept apart here.
Assays:
[1] = tested on: cytochrome P450 (CYP) 2C9; settings: cited from earlier work
Multiple‐dose = assay type: in vivo, human; settings: for AUCτ, mean ± SD: after last of 9 multiple doses; for Cmax / Tmax: human, plasma, oral
Procedure, shortened: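 After the single dose, the same subjects took the assigned dose twice daily, 9 doses, with only a morning dose on the final day. Morning doses were fasted; evening doses were taken without regard to meals. Plasma was sampled predose on days 3–7 (A–D) or 4–8 (E), then 0.5–12 h postdose. AUCτ by trapezoidal method; fluctuation 100*(Cmax−Cmin)/Cavg; accumulation as AUCτ/AUC0-t.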

Safety/tolerability = assay type: in vivo, human
Procedure, shortened: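 Open-label oral dose escalation. Cohorts A–E received 10 doses (1 single, then 9 twice daily). Cohort F (n = 6) took titrated twice-daily doses of 100–800 mg/day on days 1–14, up to 28 doses, and was assessed for safety only. Vital signs were taken at screening, baseline and each study day, with a 12-lead ECG at screening. AEs were recorded when reported.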

[2] = assay type: in vivo, human; settings: for AUC0‐t, mean ± SD: fasted, plasma to 48 h
Procedure, shortened: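 Healthy adults, cohorts A–E (n = 6 each), single oral tablet dose (25–400 mg) with 8 oz water after ≥10 h fast plus 4 h more. Potassium-EDTA plasma sampled predose and 0.5–48 h, stored −70°C ≤62 days, solid-supported liquid-liquid extraction. AUC0-t by trapezoidal method; AUC0-∞ = AUC0-t + Clast/λ. BQL values taken as zero. Power-model dose proportionality with 95% CI.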

[3] = tested on: hypokalemic PP and hyperkalemic PP; settings: doses from approximately 100 to 200 mg/day, versus placebo; cited from earlier work
[4] = Cohort A (n = 6): 1 × 25 mg then 9 × 25 mg BID
[5] = Cohort B (n = 6): 1 × 50 mg then 9 × 50 mg BID
[6] = Cohort C (n = 6): 1 × 100 mg then 9 × 100 mg BID
[7] = Cohort D (n = 6): 1 × 200 mg then 9 × 200 mg BID
[8] = Cohort E (n = 6): 1 × 400 mg then 9 × 400 mg BID
[9] = Cohort F (n = 6): dose titration 50 to 400 mg BID, up to 28 doses
[10] = Cohort A 25 mg single oral dose (n = 6)
[11] = Cohort B 50 mg single oral dose (n = 6)
[12] = Cohort C 100 mg single oral dose (n = 6)
[13] = Cohort D 200 mg single oral dose (n = 6)
[14] = Cohort E 400 mg single oral dose (n = 6)

NS(=O)(=O)c1cc(Cl)c(Cl)c(S(N)(=O)=O)c1 [dichlorphenamide]
Effect on CYP2C9‐mediated 7‐methoxy‐4‐(trifluoromethyl)coumarin (MFC) metabolism [1]: relatively weak activator
Cavg, mean ± SD (Multiple‐dose; Cohort A 25 mg BID (n = 5)): 837 ± 274 ng/mL
AUCτ, mean ± SD (Multiple‐dose; Cohort A 25 mg BID (n = 5)): 10,038 ± 3283 ng˙h/mL
Cavg, mean ± SD (Multiple‐dose; Cohort B 50 mg BID (n = 6)): 1527 ± 549 ng/mL
AUCτ, mean ± SD (Multiple‐dose; Cohort B 50 mg BID (n = 6)): 18,329 ± 6593 ng˙h/mL
Cavg, mean ± SD (Multiple‐dose; Cohort C 100 mg BID (n = 6)): 3122 ± 1108 ng/mL
AUCτ, mean ± SD (Multiple‐dose; Cohort C 100 mg BID (n = 6)): 37,468 ± 13,298 ng˙h/mL
Cavg, mean ± SD (Multiple‐dose; Cohort D 200 mg BID (n = 5)): 7080 ± 2854 ng/mL
AUCτ, mean ± SD (Multiple‐dose; Cohort D 200 mg BID (n = 5)): 84,960 ± 34,245 ng˙h/mL
Cavg, mean ± SD (Multiple‐dose; Cohort E 400 mg BID (n = 3)): 17,298 ± 5219 ng/mL
AUCτ, mean ± SD (Multiple‐dose; Cohort E 400 mg BID (n = 3)): 207,577 ± 62,626 ng˙h/mL
Cmax (Multiple‐dose; 25 mg): 1150 ± 239 ng/mL
Tmax (Multiple‐dose; 25 mg): 2 h
Cmax (Multiple‐dose; 50 mg): 2220 ± 959 ng/mL
Tmax (Multiple‐dose; 50 mg): 3 h
Cmax (Multiple‐dose; 100 mg): 4870 ± 1890 ng/mL
Tmax (Multiple‐dose; 100 mg): 1.5 h
Cmax (Multiple‐dose; 200 mg): 10700 ng/mL
Tmax (Multiple‐dose; 200 mg): 2 h
Cmax (Multiple‐dose; 400 mg): 26600 ng/mL
Tmax (Multiple‐dose; 400 mg): 1 h
Slope for LnAUCτ (dose proportionality, power model), with 95%CI (Multiple‐dose; multiple doses 25–400 mg BID): 1.09 (95%CI, 0.92–1.26)
Slope for LnCmax (dose proportionality, power model), with 95%CI (Multiple‐dose; multiple doses 25–400 mg BID): 1.13 (95%CI, 0.95–1.31)
Accumulation ratios of AUCτ/AUC0‐t (Multiple‐dose; multiple‐ versus single‐dose phase): greater than 1
Tolerability for extended use (Safety/tolerability; 800 mg total daily dose, short‐term study): intolerable for extended use
Blood potassium decreased, TEAE of any severity, subjects (Safety/tolerability; [4]): 0
Dizziness, TEAE of any severity, subjects (Safety/tolerability; [4]): 0
Dysgeusia, TEAE of any severity, subjects (Safety/tolerability; [4]): 0
Dyspnea, TEAE of any severity, subjects (Safety/tolerability; [4]): 0
Oral paresthesia, TEAE of any severity, subjects (Safety/tolerability; [4]): 0
Paresthesia, TEAE of any severity, subjects (Safety/tolerability; [4]): 0
Subjects discontinuing due to TEAE (Safety/tolerability; [4]): 0 n (%)
Subjects reporting at least 1 TEAE (Safety/tolerability; [4]): 1 (16.7) n (%)
Subjects reporting at least 1 serious TEAE (Safety/tolerability; [4]): 0 n (%)
Total TEAEs reported (Safety/tolerability; [4]): 1
Treatment‐related AEs reported (Safety/tolerability; [4]): 0
Blood potassium decreased, TEAE of any severity, subjects (Safety/tolerability; [5]): 0
Dizziness, TEAE of any severity, subjects (Safety/tolerability; [5]): 0
Dysgeusia, TEAE of any severity, subjects (Safety/tolerability; [5]): 0
Dyspnea, TEAE of any severity, subjects (Safety/tolerability; [5]): 0
Oral paresthesia, TEAE of any severity, subjects (Safety/tolerability; [5]): 0
Paresthesia, TEAE of any severity, subjects (Safety/tolerability; [5]): 0
Subjects discontinuing due to TEAE (Safety/tolerability; [5]): 0 n (%)
Subjects reporting at least 1 TEAE (Safety/tolerability; [5]): 1 (16.7) n (%)
Subjects reporting at least 1 serious TEAE (Safety/tolerability; [5]): 0 n (%)
Total TEAEs reported (Safety/tolerability; [5]): 3
Treatment‐related AEs reported (Safety/tolerability; [5]): 2
Blood potassium decreased, TEAE of any severity, subjects (Safety/tolerability; [6]): 1 (16.7)
Dizziness, TEAE of any severity, subjects (Safety/tolerability; [6]): 0
Dysgeusia, TEAE of any severity, subjects (Safety/tolerability; [6]): 0
Dyspnea, TEAE of any severity, subjects (Safety/tolerability; [6]): 0
Oral paresthesia, TEAE of any severity, subjects (Safety/tolerability; [6]): 0
Paresthesia, TEAE of any severity, subjects (Safety/tolerability; [6]): 2 (33.3)
Subjects discontinuing due to TEAE (Safety/tolerability; [6]): 0 n (%)
Subjects reporting at least 1 TEAE (Safety/tolerability; [6]): 4 (66.7) n (%)
Subjects reporting at least 1 serious TEAE (Safety/tolerability; [6]): 0 n (%)
Total TEAEs reported (Safety/tolerability; [6]): 16
Treatment‐related AEs reported (Safety/tolerability; [6]): 14
Blood potassium decreased, TEAE of any severity, subjects (Safety/tolerability; [7]): 0
Dizziness, TEAE of any severity, subjects (Safety/tolerability; [7]): 4 (66.7)
Dysgeusia, TEAE of any severity, subjects (Safety/tolerability; [7]): 3 (50.0)
Dyspnea, TEAE of any severity, subjects (Safety/tolerability; [7]): 3 (50.0)
Oral paresthesia, TEAE of any severity, subjects (Safety/tolerability; [7]): 1 (16.7)
Paresthesia, TEAE of any severity, subjects (Safety/tolerability; [7]): 2 (33.3)
Subjects discontinuing due to TEAE (Safety/tolerability; [7]): 1 n (%) and 1 (16.7) n (%)
Subjects reporting at least 1 TEAE (Safety/tolerability; [7]): 6 (100) n (%)
Subjects reporting at least 1 serious TEAE (Safety/tolerability; [7]): 0 n (%)
Total TEAEs reported (Safety/tolerability; [7]): 36
Treatment‐related AEs reported (Safety/tolerability; [7]): 33
Blood potassium decreased, TEAE of any severity, subjects (Safety/tolerability; [8]): 1 (16.7)
Dizziness, TEAE of any severity, subjects (Safety/tolerability; [8]): 3 (50.0)
Dysgeusia, TEAE of any severity, subjects (Safety/tolerability; [8]): 1 (16.7)
Dyspnea, TEAE of any severity, subjects (Safety/tolerability; [8]): 1 (16.7)
Oral paresthesia, TEAE of any severity, subjects (Safety/tolerability; [8]): 1 (16.7)
Paresthesia, TEAE of any severity, subjects (Safety/tolerability; [8]): 4 (66.7)
Subjects discontinuing due to TEAE (Safety/tolerability; [8]): 3 n (%) and 3 (50.0) n (%)
Subjects reporting at least 1 TEAE (Safety/tolerability; [8]): 6 (100) n (%)
Subjects reporting at least 1 moderate TEAE (Safety/tolerability; [8]): 1 (16.7) n (%)
Subjects reporting at least 1 serious TEAE (Safety/tolerability; [8]): 0 n (%)
Total TEAEs reported (Safety/tolerability; [8]): 42
Treatment‐related AEs reported (Safety/tolerability; [8]): 39
Dizziness, TEAE of any severity, subjects (Safety/tolerability; [9]): 0
Dysgeusia, TEAE of any severity, subjects (Safety/tolerability; [9]): 0
Dyspnea, TEAE of any severity, subjects (Safety/tolerability; [9]): 1 (16.7)
Oral paresthesia, TEAE of any severity, subjects (Safety/tolerability; [9]): 0
Paresthesia, TEAE of any severity, subjects (Safety/tolerability; [9]): 2 (33.3)
Subjects discontinuing due to TEAE (Safety/tolerability; [9]): 6 n (%) and 6 (100) n (%)
Subjects reporting at least 1 TEAE (Safety/tolerability; [9]): 6 (100) n (%)
Subjects reporting at least 1 moderate TEAE (Safety/tolerability; [9]): 2 (33.3) n (%)
Subjects reporting at least 1 serious TEAE (Safety/tolerability; [9]): 1 (16.7) n (%)
Total TEAEs reported (Safety/tolerability; [9]): 50
Treatment‐related AEs reported (Safety/tolerability; [9]): 40
TEAEs reported as moderate (Safety/tolerability; all cohorts): 7
Dizziness, number of subjects (Safety/tolerability; all cohorts (N = 36)): 7 subjects
Paresthesia (including oral), number of subjects (Safety/tolerability; all cohorts (N = 36)): 12 subjects
Subjects reporting at least 1 TEAE in gastrointestinal system organ class (Safety/tolerability; all cohorts (N = 36)): 28%
Subjects reporting at least 1 TEAE in nervous system organ class (Safety/tolerability; all cohorts (N = 36)): 50%
Subjects withdrawn/discontinued due to AEs (Safety/tolerability; all cohorts, 36 enrolled): 10 subjects
Changes in vital signs or ECG findings (Safety/tolerability; any subject): No clinically relevant changes
Serum potassium, clinically significant reduction in 1 subject (Safety/tolerability; cohort C, poststudy): 2.8 mmol/L
Serious TEAE of rash requiring brief hospitalization, subjects (Safety/tolerability; cohort F): 1 subject
Subjects with below‐normal serum potassium (Safety/tolerability; cohort F): 5 of 6
Discontinuations to which hypokalemia contributed (Safety/tolerability; cohort F (all 800 mg/day)): 5 of 6
Serum potassium, lowest recorded value (Safety/tolerability; cohort F, multiple study time points): 2.8 mmol/L
Subjects with clinically significant reductions in serum potassium (Safety/tolerability; cohorts A through E, poststudy): 2 subjects
Subjects with at least one mild‐to‐moderate AE (Safety/tolerability; cohorts D, E, and F): 100%
AUC0‐∞, mean ± SD [2, 10]: 5908 ± 3959 ng˙h/mL
AUC0‐t, mean ± SD [2, 10]: 2327 ± 731 ng˙;h/mL
AUC0‐∞, mean ± SD [2, 11]: 14,734 ± 4555 ng˙h/mL
AUC0‐t, mean ± SD [2, 11]: 7897 ± 2055 ng˙;h/mL
AUC0‐∞, mean ± SD [2, 12]: 28,901 ± 13,317 ng˙h/mL
AUC0‐t, mean ± SD [2, 12]: 19,119 ± 7317 ng˙;h/mL
AUC0‐∞, mean ± SD [2, 13]: 66,456 ± 26,211 ng˙h/mL
AUC0‐t, mean ± SD [2, 13]: 38,132 ± 8249 ng˙;h/mL
AUC0‐∞, mean ± SD [2, 14]: 142,007 ± 16,279 ng˙h/mL
AUC0‐t, mean ± SD [2, 14]: 88,243 ± 12,616 ng˙;h/mL
half-life ([2]; human, plasma, oral): 32 to 68 h
Tmax ([2]; human, plasma, oral, Median Tmax, range across doses, single doses 25–400 mg): 1.5 to 3 h
Cmax ([2]; human, plasma, po, 25 mg): 298 ± 77 ng/mL
half-life ([2]; human, plasma, po, 25 mg): 68.4 ± 35 h
Cmax ([2]; human, plasma, po, 50 mg): 709 ± 490 ng/mL
half-life ([2]; human, plasma, po, 50 mg): 51.4 ± 24 h
Cmax ([2]; human, plasma, po, 100 mg): 1510 ± 909 ng/mL
half-life ([2]; human, plasma, po, 100 mg): 31.9 ± 11 h
Cmax ([2]; human, plasma, po, 200 mg): 3030 ± 1210 ng/mL
half-life ([2]; human, plasma, po, 200 mg): 41 ± 17 h
Cmax ([2]; human, plasma, po, 400 mg): 6320 ± 1280 ng/mL
half-life ([2]; human, plasma, po, 400 mg): 38.6 ± 8 h
Slope for LnAUC0‐t (dose proportionality, power model), with 95%CI ([2]; single doses 25–400 mg): 1.29 (95%CI, 1.18‐1.40)
Slope for LnCmax (dose proportionality, power model), with 95%CI ([2]; single doses 25–400 mg): 1.11 (95%CI, 0.97‐1.26)
Frequency and severity of attacks in primary periodic paralysis [3]: significant reduction
